Compound activity deposited in PubChem by Johns Hopkins Ion Channel Center.
TRPC4 agonist: activators of mouse TRPC4 channel; Q9QUQ5; HEK293 TRPC4beta/mu-opioid, Fluo4 calcium fluorescence; stronger effect = higher value; B-score at 10 µM; 310,000 tested, 0.49% active; AID 2237;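 active means B-score above 5 SD of library B-scores, and initial fluorescence ratio not above library mean plus 5 SD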;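 further: positive B-score marks a calcium rise read as TRPC4 activation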
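Material: HEK293 stable line with TRPC4beta plus mu-opioid receptor; technique: Fluo4 calcium-sensitive dye fluorescence, kinetic, 1 Hz baseline; timing: Fluo4 dye loading 45 min at room temperature, 110 s recording; controls: assay buffer as low control, maximal DAMGO as high control; read-out: integrated baseline-normalised fluorescence ratio, converted to per-well B score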
TRPC4 PAM: allosteric potentiators of mouse TRPC4 channel; 310,000 tested, 0.42% active; B-score at 10 µM; HEK293 TRPC4beta/mu-opioid, DAMGO EC20, Fluo-4 Ca2+ flux; stronger effect = higher value;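 active means B-score of calcium response area above 5 SD of library B-scores, with initial fluorescence ratio within 5 SD of library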
TRPC6 activator: activates the mouse TRPC6 cation channel. AID 2550. Q61143. HEK293-TRPC6 membrane potential dye fluorescence; stronger effect = higher value. 310,000 tested, 0.13% active. B-score at 10 µM;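 active means B-score of the integrated fluorescence ratio above library mean plus 3 SD, and starting fluorescence ratio within library mean plus 5 SD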;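 further: higher score means more depolarization so channel activation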
TRPC6 inhibitor: mouse TRPC6 channel inhibition | HEK293-TRPC6, membrane potential dye, ACh-evoked depolarization; stronger effect = lower value | B-score at 10 µM | 310,000 tested, 1.1% active | AID 2553;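 active means B-score under library mean minus 3 SD, initial fluorescence not abnormally high, positive integrated signal ratio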;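 further: B-score derived from integrated fluorescence ratio over the kinetic read; more negative B-score means stronger inhibition of depolarization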
TRPC4 block: blocks the mouse TRPC4 cation channel; Q9QUQ5; 300,000 tested, 0.39% active; HEK293 TRPC4beta/mu-opioid, DAMGO-evoked Fluo4 calcium flux; stronger effect = lower value; B-score at 10 µM;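 active means B-score over 3 SD under the library average, no early fluorescence shift, positive overall ratio signal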
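Material: HEK293 cells with stable TRPC4beta plus mu-opioid receptor expression; probe or stimulus: DAMGO in two steps, submaximal then maximal; technique: Fluo4 calcium fluorescence by kinetic imaging, 5 s 1 Hz baseline; measure: integrated fluorescence ratio relative to baseline, converted to per-well B score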
TRPC4 spec 2: mouse TRPC4 off-target activity of TRPC6 inhibitors, second screen. shares compounds with TRPC6 inhibitor. HEK293 TRPC4/MOR, membrane potential dye fluorescence; channel activated by saturating DAMGO dose. inhibition, % at 10 µM. 920 tested, 42% active. AID 2776;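 active means compounds whose fluorescence signal differed from control wells by over 3 SD, either direction, in both duplicate plates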
TRPC4 spec: mouse TRPC4 off-target activity of TRPC6 inhibitors; shares compounds with TRPC6 inhibitor; activity change, negative = inhibition, % at 10 µM; HEK293 TRPC4/mu-opioid, membrane potential fluorescence; AID 2777; 920 tested, 61% active;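 active means rise or fall in signal beyond 3 SD of buffer-only wells in both replicate plates, either sign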;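 further: integrated kinetic ratio of fluorescence range over baseline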
HEK293 MPD ctr 2-1: second counter-screen for TRPC6 inhibitors: parental HEK293 cells. parental HEK293 membrane potential dye fluorescence; maximal acetylcholine challenge after compound addition. 920 tested, 31% active. shares compounds with TRPC6 inhibitor. AID 2779. signal change vs control, % at 10 µM;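 active means membrane potential signal moving either way by over 3 SD of the maximum-effect control, in both duplicate plates, meaning non-specific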
HEK293 MPD ctr-1: checks TRPC6 inhibitor effects in parental HEK293 cells | parental HEK293 membrane potential dye fluorescence | membrane potential signal change, % at 10 µM | shares compounds with TRPC6 inhibitor | 920 tested, 60% active;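 active means membrane potential signal shifting up or down by more than 3 SD of buffer-only wells, on both duplicate plates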
HEK293 MPD ctr-2: checks TRPC6 modulator effects in parental HEK293 cells; AID 488924; membrane potential signal change, % at 10 µM; 2,400 tested, 51% active; membrane potential dye fluorescence; shares compounds with TRPC6 inhibitor;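 active means membrane potential signal moves up or down beyond 5 SD from buffer-only wells, on both duplicate plates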
HEK293 MPD ctr 2-2: parental HEK293 nonspecific activity of TRPC6 modulators, second screen; shares compounds with TRPC6 inhibitor; AID 488926; 2,400 tested, 14% active; membrane potential dye fluorescence; after compound, maximal acetylcholine stimulation; inhibition, % at 10 µM;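 active means membrane potential signal drops by more than 5 SD from the mean control signal, in both duplicate plates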
TRPC4 ctr mod: selectivity of TRPC6 modulators against mouse TRPC4. shares compounds with TRPC6 inhibitor. 2,400 tested, 69% active. AID 488927. HEK293 TRPC4/mu-opioid, membrane potential fluorescence. percent change from control (negative = decrease, positive = increase), % at 10 µM;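 active means membrane potential signal moved up or down beyond 5 SD of buffer control wells, in both duplicate plates, actives on both sides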
TRPC4 ctr inh 2: mouse TRPC4 off-target activity of TRPC6 modulators, second screen | 2,400 tested, 55% active | AID 488928 | shares compounds with TRPC6 inhibitor | inhibition, % at 10 µM | HEK293 TRPC4/mu-opioid, membrane potential dye fluorescence; stimulated with maximal-effect DAMGO;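 active means drop in membrane potential signal beyond 5 SD of the control wells in both duplicate plates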;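 further: TRPC4 counter screen for TRPC6 hits run under conditions tuned for TRPC6 not TRPC4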
TRPC6 block conf: mouse TRPC6 inhibitor confirmation. HEK293-TRPC6, membrane potential dye, ACh-evoked depolarization. AID 488960. inhibition, % at 10 µM. shares compounds with TRPC6 inhibitor. 3,300 tested, 43% active;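 active means fluorescence ratio falls more than 5 SD below the full-stimulation control mean, in both duplicate runs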;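 further: integrated fluorescence ratio of peak minus minimum over baseline after agonist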
TRPC6 act confirm: confirmation of mouse TRPC6 activators; shares compounds with TRPC6 inhibitor; HEK293-TRPC6 membrane potential dye fluorescence, FDSS; activation, % at 10 µM; 2,800 tested, 11% active; AID 488961;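 active means ratio signal rise beyond 5 SD above unstimulated control wells' mean, seen in both duplicate runs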
Hits are given with their value. Compounds with a hit are over-represented: about 2.3% of the library has one in this group of screens.

`Cn1c(SCc2c(Cl)cccc2Cl)nnc1-c1cccs1` gave TRPC4 agonist inactive, TRPC4 PAM inactive, TRPC6 activator inactive, TRPC6 inhibitor -6.56, TRPC4 block inactive, HEK293 MPD ctr-2 274.5%, HEK293 MPD ctr 2-2 inactive, TRPC4 ctr mod 55.5%, TRPC4 ctr inh 2 inactive and TRPC6 block conf inactive.
COc1cccc(OCc2cc(C(=O)N3CCC(c4ccncc4)CC3)no2)c1 was read as TRPC4 agonist inactive, TRPC4 PAM inactive, TRPC6 activator inactive, TRPC6 inhibitor inactive and TRPC4 block inactive.
For Cc1cc(Nc2cccc(Cl)c2)c2ccccc2n1 the results were TRPC4 agonist inactive, TRPC4 PAM inactive, TRPC6 activator inactive, TRPC6 inhibitor inactive and TRPC4 block inactive.
`NC(=O)CN1C(=O)NC2(CCCc3sccc32)C1=O` (stereo unspecified) gave TRPC4 agonist inactive, TRPC4 PAM inactive, TRPC6 activator inactive, TRPC6 inhibitor inactive and TRPC4 block inactive.
Screening C=CC[n+]1c(/C=C/c2ccc(OC(C)=O)c(OC)c2)ccc2ccccc21 returned TRPC4 agonist inactive, TRPC4 PAM inactive, TRPC6 activator inactive, TRPC6 inhibitor -8, TRPC4 block inactive, HEK293 MPD ctr-2 -301%, HEK293 MPD ctr 2-2 90%, TRPC4 ctr mod -57%, TRPC4 ctr inh 2 65%, TRPC6 block conf 64% and TRPC6 act confirm inactive.
For CCn1cc(S(=O)(=O)NC(C)c2cc(OC)ccc2OC)cn1 (stereo unspecified) the results were TRPC4 agonist inactive, TRPC4 PAM inactive, TRPC6 activator inactive, TRPC6 inhibitor inactive and TRPC4 block inactive.
For Cc1cc(C)c(OCCCCN2CCNCC2)c(C)c1 the results were TRPC4 agonist inactive, TRPC4 PAM inactive, TRPC6 activator inactive, TRPC6 inhibitor -5.72, TRPC4 block inactive, HEK293 MPD ctr-2 inactive, HEK293 MPD ctr 2-2 inactive, TRPC4 ctr mod inactive, TRPC4 ctr inh 2 54.0% and TRPC6 block conf 43.5%.
`CCN(CC)CCn1c(NC(=O)c2ccc(C)cc2)nc2ccccc21` gave TRPC4 agonist inactive, TRPC4 PAM inactive, TRPC6 activator inactive, TRPC6 inhibitor inactive and TRPC4 block inactive.
For COc1ccc2c(c1)c(C(O)CN1CCN(Cc3ccc4c(c3)OCO4)CC1)c(C)n2C (stereo unspecified) the results were TRPC4 agonist inactive, TRPC4 PAM inactive, TRPC6 activator inactive, TRPC6 inhibitor -6.3, TRPC4 block inactive, HEK293 MPD ctr-2 inactive, HEK293 MPD ctr 2-2 inactive, TRPC4 ctr mod -9.5%, TRPC4 ctr inh 2 67.5%, TRPC6 block conf 52.0% and TRPC6 act confirm inactive.
